In ChEMBL document CHEMBL3232963, “Discovery of a potent and selective α3β4 nicotinic acetylcholine receptor antagonist from an α-conotoxin synthetic combinatorial library” (J Med Chem, 2014):
Bridge positions count the residues as written; N and C are the ends. Square brackets hold non-standard residues; d marks the D form. Peptide text beside a SMILES is read from it. Nle = CCCC[C@H](N)C(=O)O; Nva = CCC[C@H](N)C(=O)O; Abu = CC[C@H](N)C(=O)O

target: Neuronal acetylcholine receptor; alpha3/beta4 (Rattus norvegicus) (UniProt P04757+P12392); assay: Antagonist activity at rat alpha3beta4 nAChR expressed in HEK293 cells assessed as inhibition of epibatadine-induced effect at 10 uM after 30 mins by fluorescent membrane potential assay relative to mecamylamine; assay type: cell-based
Method in brief: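 Rat α3β4 nAChR stably expressed in HEK293 cells; crude, SPE-desalted individual peptides tested at 10 μM in HBSS with membrane potential blue dye, 30 min at 37 °C. Fluorescence change read after epibatidine (0.1 μM). Percent inhibition set against 10 μM mecamylamine taken as 100%.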

| Compound | inhibition |
| --- | --- |
| CCCC[C@@H]1NC(=O)[C@H](CC)NC(=O)[C@H]([C@H](C)CC)NC(=O)[C@@H]2CSSC[C@H](NC(=O)CN)C(=O)N[C@@H](CSSC[C@@H](C(=O)O)NC(=O)[C@@H]3CCCN3C1=O)C(=O)N[C@@H](CO)C(=O)N[C@@H](Cc1cnc[nH]1)C(=O)N1CCC[C@H]1C(=O)N1CCC[C@H]1C(=O)N2 | 38.1% |
| CCCC[C@@H]1NC(=O)[C@H](CC)NC(=O)[C@H]([C@H](C)CC)NC(=O)[C@@H]2CSSC[C@H](NC(=O)CN)C(=O)N[C@@H](CSSC[C@@H](C(=O)O)NC(=O)[C@@H]3CCCN3C1=O)C(=O)N[C@@H](CO)C(=O)N[C@@H](CCCC)C(=O)N1CCC[C@H]1C(=O)N[C@@H](CC)C(=O)N2 | 42.9% |
| CCC[C@@H]1NC(=O)[C@H](Cc2c[nH]c3ccccc23)NC(=O)[C@H](Cc2ccccc2)NC(=O)[C@@H]2CSSC[C@H](NC(=O)CN)C(=O)N[C@@H](CSSC[C@@H](C(=O)O)NC(=O)[C@H](Cc3ccc(O)cc3)NC1=O)C(=O)N[C@@H](CO)C(=O)N[C@@H](Cc1cnc[nH]1)C(=O)N1CCC[C@H]1C(=O)N1CCC[C@H]1C(=O)N2 (H-GCCSHPPCFW[Nva]YC-OH; disulfide 2-8, 3-13) | 47.8% |
| CCCC[C@@H]1NC(=O)[C@H](CC)NC(=O)[C@H](Cc2ccccc2)NC(=O)[C@@H]2CSSC[C@H](NC(=O)CN)C(=O)N[C@@H](CSSC[C@@H](C(=O)O)NC(=O)[C@@H]3CCCN3C1=O)C(=O)N[C@@H](CO)C(=O)N[C@@H](Cc1cnc[nH]1)C(=O)N1CCC[C@H]1C(=O)N1CCC[C@H]1C(=O)N2 (H-GCCSHPPCF[Abu][Nle]PC-OH; disulfide 2-8, 3-13) | 29.1% |
| CCCC[C@@H]1NC(=O)[C@H](CO)NC(=O)[C@@H]2CSSC[C@@H](C(=O)O)NC(=O)[C@@H]3CCCN3C(=O)[C@H](CCC)NC(=O)[C@H](CC)NC(=O)[C@H](Cc3ccccc3)NC(=O)[C@H](CSSC[C@H](NC(=O)CN)C(=O)N2)NC(=O)[C@@H]2CCCN2C(=O)[C@@H]2CCCN2C1=O (H-GCCS[Nle]PPCF[Abu][Nva]PC-OH; disulfide 2-8, 3-13) | 35.7% |
| CCCC[C@@H]1NC(=O)[C@H](Cc2c[nH]c3ccccc23)NC(=O)[C@H](Cc2ccccc2)NC(=O)[C@@H]2CSSC[C@H](NC(=O)CN)C(=O)N[C@@H](CSSC[C@@H](C(=O)O)NC(=O)[C@H](Cc3ccc(O)cc3)NC1=O)C(=O)N[C@@H](CO)C(=O)N[C@@H](CCCC)C(=O)N1CCC[C@H]1C(=O)N1CCC[C@H]1C(=O)N2 (H-GCCS[Nle]PPCFW[Nle]YC-OH; disulfide 2-8, 3-13) | 60.2% |
| CCCC[C@@H]1NC(=O)[C@H](CO)NC(=O)[C@@H]2CSSC[C@@H](C(=O)O)NC(=O)[C@@H]3CCCN3C(=O)[C@H](CCC)NC(=O)[C@H](CC)NC(=O)[C@H](Cc3ccccc3)NC(=O)[C@H](CSSC[C@H](NC(=O)CN)C(=O)N2)NC(=O)[C@H](CC)NC(=O)[C@@H]2CCCN2C1=O (H-GCCS[Nle]P[Abu]CF[Abu][Nva]PC-OH; disulfide 2-8, 3-13) | 40.3% |
| CCCC[C@@H]1NC(=O)[C@H](CO)NC(=O)[C@@H]2CSSC[C@@H](C(=O)O)NC(=O)[C@@H]3CCCN3C(=O)[C@H](CCC)NC(=O)[C@H](Cc3c[nH]c4ccccc34)NC(=O)[C@H]([C@H](C)CC)NC(=O)[C@H](CSSC[C@H](NC(=O)CN)C(=O)N2)NC(=O)[C@H](CC)NC(=O)[C@@H]2CCCN2C1=O | 44.8% |
| CCCC[C@@H]1NC(=O)[C@H](Cc2c[nH]c3ccccc23)NC(=O)[C@H]([C@H](C)CC)NC(=O)[C@@H]2CSSC[C@H](NC(=O)CN)C(=O)N[C@@H](CSSC[C@@H](C(=O)O)NC(=O)[C@H](Cc3ccc(O)cc3)NC1=O)C(=O)N[C@@H](CO)C(=O)N[C@@H](CCCC)C(=O)N1CCC[C@H]1C(=O)N1CCC[C@H]1C(=O)N2 | 51.8% |
| CCCC[C@@H]1NC(=O)[C@H](CO)NC(=O)[C@@H]2CSSC[C@@H](C(=O)O)NC(=O)[C@@H]3CCCN3C(=O)[C@H](CCC)NC(=O)[C@H](CC)NC(=O)[C@H]([C@H](C)CC)NC(=O)[C@H](CSSC[C@H](NC(=O)CN)C(=O)N2)NC(=O)[C@H](CC)NC(=O)[C@@H]2CCCN2C1=O | 19.2% |
| CCCC[C@@H]1NC(=O)[C@H](Cc2c[nH]c3ccccc23)NC(=O)[C@H]([C@H](C)CC)NC(=O)[C@@H]2CSSC[C@H](NC(=O)CN)C(=O)N[C@@H](CSSC[C@@H](C(=O)O)NC(=O)[C@@H]3CCCN3C1=O)C(=O)N[C@@H](CO)C(=O)N[C@@H](Cc1cnc[nH]1)C(=O)N1CCC[C@H]1C(=O)N1CCC[C@H]1C(=O)N2 | 10.1% |
| CCCC[C@@H]1NC(=O)[C@H](CC)NC(=O)[C@H]([C@H](C)CC)NC(=O)[C@@H]2CSSC[C@H](NC(=O)CN)C(=O)N[C@@H](CSSC[C@@H](C(=O)O)NC(=O)[C@@H]3CCCN3C1=O)C(=O)N[C@@H](CO)C(=O)N[C@@H](CCCC)C(=O)N1CCC[C@H]1C(=O)N1CCC[C@H]1C(=O)N2 | 31.3% |
| CCC[C@@H]1NC(=O)[C@H](Cc2c[nH]c3ccccc23)NC(=O)[C@H](Cc2ccccc2)NC(=O)[C@@H]2CSSC[C@H](NC(=O)CN)C(=O)N[C@@H](CSSC[C@@H](C(=O)O)NC(=O)[C@H](Cc3ccc(O)cc3)NC1=O)C(=O)N[C@@H](CO)C(=O)N[C@@H](Cc1cnc[nH]1)C(=O)N1CCC[C@H]1C(=O)N[C@@H](CC)C(=O)N2 (H-GCCSHP[Abu]CFW[Nva]YC-OH; disulfide 2-8, 3-13) | 72.1% |
| CCC[C@@H]1NC(=O)[C@H](CC)NC(=O)[C@H](Cc2ccccc2)NC(=O)[C@@H]2CSSC[C@H](NC(=O)CN)C(=O)N[C@@H](CSSC[C@@H](C(=O)O)NC(=O)[C@@H]3CCCN3C1=O)C(=O)N[C@@H](CO)C(=O)N[C@@H](Cc1cnc[nH]1)C(=O)N1CCC[C@H]1C(=O)N[C@@H](CC)C(=O)N2 (H-GCCSHP[Abu]CF[Abu][Nva]PC-OH; disulfide 2-8, 3-13) | 47% |
| CCC[C@@H]1NC(=O)[C@H](CC)NC(=O)[C@H](Cc2ccccc2)NC(=O)[C@@H]2CSSC[C@H](NC(=O)CN)C(=O)N[C@@H](CSSC[C@@H](C(=O)O)NC(=O)[C@@H]3CCCN3C1=O)C(=O)N[C@@H](CO)C(=O)N[C@@H](Cc1cnc[nH]1)C(=O)N1CCC[C@H]1C(=O)N1CCC[C@H]1C(=O)N2 (H-GCCSHPPCF[Abu][Nva]PC-OH; disulfide 2-8, 3-13) | 36% |
| CCCC[C@@H]1NC(=O)[C@H](CO)NC(=O)[C@@H]2CSSC[C@@H](C(=O)O)NC(=O)[C@H](Cc3ccc(O)cc3)NC(=O)[C@H](CCC)NC(=O)[C@H](Cc3c[nH]c4ccccc34)NC(=O)[C@H]([C@H](C)CC)NC(=O)[C@H](CSSC[C@H](NC(=O)CN)C(=O)N2)NC(=O)[C@H](CC)NC(=O)[C@@H]2CCCN2C1=O | 61.9% |
| CCCC[C@@H]1NC(=O)[C@H](Cc2c[nH]c3ccccc23)NC(=O)[C@H](Cc2ccccc2)NC(=O)[C@@H]2CSSC[C@H](NC(=O)CN)C(=O)N[C@@H](CSSC[C@@H](C(=O)O)NC(=O)[C@@H]3CCCN3C1=O)C(=O)N[C@@H](CO)C(=O)N[C@@H](Cc1cnc[nH]1)C(=O)N1CCC[C@H]1C(=O)N1CCC[C@H]1C(=O)N2 (H-GCCSHPPCFW[Nle]PC-OH; disulfide 2-8, 3-13) | 15.3% |
| CCC[C@@H]1NC(=O)[C@H](Cc2c[nH]c3ccccc23)NC(=O)[C@H]([C@H](C)CC)NC(=O)[C@@H]2CSSC[C@H](NC(=O)CN)C(=O)N[C@@H](CSSC[C@@H](C(=O)O)NC(=O)[C@H](Cc3ccc(O)cc3)NC1=O)C(=O)N[C@@H](CO)C(=O)N[C@@H](Cc1cnc[nH]1)C(=O)N1CCC[C@H]1C(=O)N[C@@H](CC)C(=O)N2 | 47.5% |
